Test results as given in ChEMBL document CHEMBL1151747, “Orally bioavailable isothioureas block function of the chemokine receptor CXCR4 in vitro and in vivo” (J Med Chem, 2008).

Key:
[1] = molecular target: T1, C-X-C chemokine receptor type 4 (Homo sapiens, UniProt P61073); assay: Activity at CXCR4 in human CEM cells assessed as inhibition of CXCL12-induced calcium mobilization; type: functional, cell-based, CCRF-CEM
In short: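 CEM cells are loaded with 4 µM Fluo-4 for 1 h at 37 °C, washed, then preincubated with antagonist for 2 h. Wells are run in quadruplicate on FLIPR.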

[2] = molecular target: T1, C-X-C chemokine receptor type 4; assay: Displacement of [125I]CXCL12 from CXCR4 in human CEM cells; type: cell-based, CCRF-CEM
In short: (§1)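 Scintillation proximity assay. Membranes come from CEM cells (human CXCR4) or IR983F cells (rat CXCR4), prepared by homogenization in 20 mM HEPES, 1 mM EDTA pH 7.4 and stored at -80 °C. Nonspecific binding is defined with 400 nM unlabeled CXCL12. Incubation is 2 h at room temperature with shaking, then scintillation counting.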

[3] = molecular target: C-X-C chemokine receptor type 4 (Rattus norvegicus, UniProt O08565); assay: Displacement of [125I]CXCL12 from CXCR4 in rat IR983F cells; type: cell-based; in short: as §1
C-X-C chemokine receptor type 4 (Rattus norvegicus, UniProt O08565), sequence (O08565 whole entry): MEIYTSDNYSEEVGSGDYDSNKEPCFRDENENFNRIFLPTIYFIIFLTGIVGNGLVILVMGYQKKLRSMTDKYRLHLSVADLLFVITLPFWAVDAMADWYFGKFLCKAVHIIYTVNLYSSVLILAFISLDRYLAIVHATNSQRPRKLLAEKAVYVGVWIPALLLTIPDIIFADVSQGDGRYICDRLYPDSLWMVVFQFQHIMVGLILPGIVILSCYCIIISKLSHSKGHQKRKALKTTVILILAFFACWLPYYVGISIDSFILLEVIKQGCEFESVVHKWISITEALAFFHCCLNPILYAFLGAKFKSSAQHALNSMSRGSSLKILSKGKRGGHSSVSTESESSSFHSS

[4] = test system: Human immunodeficiency virus 1; assay: Antiviral activity against X4-tropic HIV1 3B assessed as inhibition of viral attachment; type: functional, organism-based; settings: Human immunodeficiency virus 1, 3B

T1 sequence (P61073 whole entry): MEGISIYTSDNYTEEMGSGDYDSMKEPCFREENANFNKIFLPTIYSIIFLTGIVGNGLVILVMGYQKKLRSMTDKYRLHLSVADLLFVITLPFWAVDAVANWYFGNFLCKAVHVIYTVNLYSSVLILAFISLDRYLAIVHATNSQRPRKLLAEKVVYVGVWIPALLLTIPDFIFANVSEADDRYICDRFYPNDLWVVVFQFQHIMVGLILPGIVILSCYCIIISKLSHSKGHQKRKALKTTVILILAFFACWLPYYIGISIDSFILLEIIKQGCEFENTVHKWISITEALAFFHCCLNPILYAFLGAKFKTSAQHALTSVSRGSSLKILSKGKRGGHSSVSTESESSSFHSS

Q: Which results are given for CCCCCCNC(=NC1CCCCC1)SCC1=CSC2=NCCN12?
A: IC50 [1]: 75 nM; IC50 [2]: 855 nM

Q: C1=C(CSC(=NC2CCCCC2)NC2C3CC4CC(C3)CC2C4)N2CCN=C2S1 (stereo not given) was tested. Which IC50 [1] did it give?
A: The IC50 was 13 nM.

Q: And the IC50 [2]?
A: Its IC50 is 81 nM.

Q: CC(C)(C)C1CCC(NC(=NC2CCCCC2)SCC2=CSC3=NCCN23)CC1 (stereo not given) was tested. Which IC50 [1] did it give?
A: Its IC50 is 437 nM.

Q: What about the IC50 [2] of the same compound?
A: The IC50 was 1530 nM.

Q: Which results are given for NC(N)=NCCC[C@@H]1NC(=O)[C@H](CCCN=C(N)N)NC(=O)[C@@H](Cc2ccc(O)cc2)NC(=O)CNC(=O)[C@H](c2ccc3ccccc3c2)NC1=O?
A: IC50 [2]: 109 nM; IC50 [3]: 1440 nM

Q: Which IC50 [4] does the source give for C1=C(CS/C(=N\C2CCCCCC2)NC2CCCCCC2)N2CCN=C2S1 here?
A: The IC50 was 50 nM.

Q: And the IC90 [4]?
A: The IC90 was 820 nM.

Q: What about the IC50 [1] of the same compound?
A: Its IC50 is 3.1 nM.

Q: What about the IC50 [2] of the same compound?
A: The IC50 was 25 nM.

Q: c1ccc(CNC(=NC2CCCCC2)SCC2CSC3=NCCN32)cc1 (stereo not given) was tested. Which IC50 [1] did it give?
A: The IC50 was 2220 nM.

Q: And the IC50 [2]?
A: The IC50 was 10000 nM.

Q: With C1=C(CS/C(=N\C2CCCCC2)NC2CCCCC2)N2CCCN=C2S1 as the compound, how does the IC50 [1] read?
A: Its IC50 is 57 nM.

Q: What about the IC50 [2] of the same compound?
A: The IC50 was 185 nM.

Q: How did the IC50 [1] turn out when c1ccc2c(c1)nc1scc(CS/C(=N\C3CCCCC3)NC3CCCCC3)n12 was run?
A: Its IC50 is 8120 nM.

Q: And the IC50 [2]?
A: The IC50 was > 10000 nM.

Q: Which IC50 [1] does the source give for C1=C(CS/C(=N\C2CCCCC2)NC23CC4CC(CC(C4)C2)C3)N2CCN=C2S1 here?
A: The IC50 was 304 nM.

Q: And the IC50 [2]?
A: Its IC50 is 1870 nM.

Q: Which IC50 [4] does the source give for CC1(C)CN2C(CS/C(=N\C3CCCCCC3)NC3CCCCCC3)=CSC2=N1 here?
A: Its IC50 is 10 nM.

Q: And the IC90 [4]?
A: The IC90 was 130 nM.

Q: And the IC50 [1]?
A: Its IC50 is 2.1 nM.

Q: And the IC50 [2]?
A: Its IC50 is 8.8 nM.

Q: How did the IC50 [4] turn out when C1=C(CSC(=NC2CCCCC2)NC2CCCCCC2)N2CCN=C2S1 was run?
A: The IC50 was 40 nM.

Q: What about the IC90 [4] of the same compound?
A: The IC90 was 1140 nM.

Q: What about the IC50 [1] of the same compound?
A: Its IC50 is 6.6 nM.

Q: What about the IC50 [2] of the same compound?
A: Its IC50 is 28 nM.

Q: How did the IC50 [4] turn out when c1cc(CN2CCCNCCNCCCNCC2)ccc1CN1CCCNCCNCCCNCC1 [PLERIXAFOR] was run?
A: Its IC50 is 3 nM.

Q: What about the IC90 [4] of the same compound?
A: Its IC90 is 50 nM.
